# According to ChEMBL document CHEMBL5724801, “EUbOPEN Chemogenomics Library - Multiplex” (2024):
# Where “and” joins values, the source holds several entries; their conditions need not be identical. Identical values can stand only once.
# System: Fibroblast
# Test: Multiplex assay against human fibroblast
# Assay type: toxicity, cell-based
# Method in brief: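 Live cells carried four stains from seeding: Hoechst33342, BioTracker Green Microtubule Cytoskeleton Dye, MitoTracker Red and Annexin V Alexa Fluor 680. They were imaged on a CQ1 microscope at 37°C and 5% CO2 after compound addition. Using CellPathfinder machine-learning gating, cells were split into Hoechst high-intensity objects or normal cells, normal cells into healthy, pyknosed or fragmented nuclei, and pyknosed cells into mitotic or apoptotic; tubulin, mitochondrial-mass and membrane-permeability phenotypes are per cents of healthy-nucleus cells.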
# [1] = 12 h, 1 µM, compound concentration 1 uM
# [2] = 12 h, 10 µM, compound concentration 10 uM
# [3] = 24 h, 1 µM, compound concentration 1 uM
# [4] = 24 h, 10 µM, compound concentration 10 uM
# [5] = 48 h, 1 µM, compound concentration 1 uM
# [6] = 48 h, 10 µM, compound concentration 10 uM
smiles,measurement,setting,value
Cl.Cl.OCCOCCN1CCN(C(c2ccccc2)c2ccc(Cl)cc2)CC1 (stereo not given) [HYDROXYZINE HYDROCHLORIDE],Population Apoptotic (%),[1],43% and 51%
same,Population Fragmented Nuclei (%),[1],11% and 22%
same,Population Healthy Nuclei (%),[1],75% and 57%
same,Population Hoechst High Intensity Objects (%),[1],1% and 7%
same,Population Membrane Permeable-Phenotype (%),[1],0% and 8%
same,Population Mitochondria Different-Phenotype (%),[1],4% and 6%
same,Population Mitotic Cells (%),[1],56% and 48%
same,Population Normal (%),[1],98% and 92%
same,Population Pyknosed Nuclei (%),[1],13% and 20%
same,Population Tubulin-Different-Phenotype (%),[1],25% and 46%
same,Total Cell Count,[1],177 and 155
same,Population Apoptotic (%),[2],47% and 40%
same,Population Fragmented Nuclei (%),[2],27% and 19%
same,Population Healthy Nuclei (%),[2],58% and 47%
same,Population Hoechst High Intensity Objects (%),[2],2% and 7%
same,Population Membrane Permeable-Phenotype (%),[2],0% and 7%
same,Population Mitochondria Different-Phenotype (%),[2],14% and 6%
same,Population Mitotic Cells (%),[2],52% and 59%
same,Population Normal (%),[2],97% and 92%
same,Population Pyknosed Nuclei (%),[2],14% and 32%
same,Population Tubulin-Different-Phenotype (%),[2],45% and 58%
same,Total Cell Count,[2],247 and 178
same,Population Apoptotic (%),[3],30% and 44%
same,Population Fragmented Nuclei (%),[3],9% and 26%
same,Population Healthy Nuclei (%),[3],78% and 54%
same,Population Hoechst High Intensity Objects (%),[3],1% and 5%
same,Population Membrane Permeable-Phenotype (%),[3],2% and 5%
same,Population Mitochondria Different-Phenotype (%),[3],6% and 3%
same,Population Mitotic Cells (%),[3],70% and 55%
same,Population Normal (%),[3],98% and 94%
same,Population Pyknosed Nuclei (%),[3],12% and 18%
same,Population Tubulin-Different-Phenotype (%),[3],30% and 47%
same,Total Cell Count,[3],163 and 154
same,Population Apoptotic (%),[4],51% and 36%
same,Population Fragmented Nuclei (%),[4],28% and 29%
same,Population Healthy Nuclei (%),[4],62% and 50%
same,Population Hoechst High Intensity Objects (%),[4],1% and 9%
same,Population Membrane Permeable-Phenotype (%),[4],1% and 6%
same,Population Mitochondria Different-Phenotype (%),[4],10% and 6%
same,Population Mitotic Cells (%),[4],48% and 63%
same,Population Normal (%),[4],98% and 90%
same,Population Pyknosed Nuclei (%),[4],9% and 20%
same,Population Tubulin-Different-Phenotype (%),[4],47% and 66%
same,Total Cell Count,[4],284 and 198
same,Population Apoptotic (%),[5],60% and 42%
same,Population Fragmented Nuclei (%),[5],17% and 34%
same,Population Healthy Nuclei (%),[5],68% and 56%
same,Population Hoechst High Intensity Objects (%),[5],4% and 3%
same,Population Membrane Permeable-Phenotype (%),[5],0% and 2%
same,Population Mitochondria Different-Phenotype (%),[5],3% and 5%
same,Population Mitotic Cells (%),[5],39% and 57%
same,Population Normal (%),[5],95% and 96%
same,Population Pyknosed Nuclei (%),[5],13% and 9%
same,Population Tubulin-Different-Phenotype (%),[5],31% and 44%
same,Total Cell Count,[5],175 and 155
same,Population Apoptotic (%),[6],80% and 37%
same,Population Fragmented Nuclei (%),[6],22% and 36%
same,Population Healthy Nuclei (%),[6],69% and 47%
same,Population Hoechst High Intensity Objects (%),[6],4% and 6%
same,Population Membrane Permeable-Phenotype (%),[6],0% and 11%
same,Population Mitochondria Different-Phenotype (%),[6],7% and 2%
same,Population Normal (%),[6],95% and 94%
same,Population Pyknosed Nuclei (%),[6],8% and 15%
same,Population Tubulin-Different-Phenotype (%),[6],62% and 57%
same,Total Cell Count,[6],272 and 200
CCCCC1=NC2(CCCC2)C(=O)N1Cc1ccc(-c2ccccc2-c2nnn[nH]2)cc1 [IRBESARTAN],Population Apoptotic (%),[1],40% and 38%
same,Population Fragmented Nuclei (%),[1],14% and 24%
same,Population Healthy Nuclei (%),[1],67% and 55%
same,Population Hoechst High Intensity Objects (%),[1],1% and 3%
same,Population Membrane Permeable-Phenotype (%),[1],0% and 7%
same,Population Mitochondria Different-Phenotype (%),[1],5% and 2%
same,Population Mitotic Cells (%),[1],59% and 61%
same,Population Normal (%),[1],98% and 96%
same,Population Pyknosed Nuclei (%),[1],17% and 20%
same,Population Tubulin-Different-Phenotype (%),[1],28% and 43%
same,Total Cell Count,[1],159 and 187
same,Population Apoptotic (%),[2],60% and 45%
same,Population Fragmented Nuclei (%),[2],11% and 32%
same,Population Healthy Nuclei (%),[2],74% and 48%
same,Population Hoechst High Intensity Objects (%),[2],3% and 7%
same,Population Membrane Permeable-Phenotype (%),[2],3% and 12%
same,Population Mitochondria Different-Phenotype (%),[2],4% and 3%
same,Population Mitotic Cells (%),[2],40% and 54%
same,Population Normal (%),[2],96% and 92%
same,Population Pyknosed Nuclei (%),[2],13% and 18%
same,Population Tubulin-Different-Phenotype (%),[2],37% and 53%
same,Total Cell Count,[2],151 and 129
same,Population Apoptotic (%),[3],47% and 31%
same,Population Fragmented Nuclei (%),[3],19% and 25%
same,Population Healthy Nuclei (%),[3],69% and 57%
same,Population Hoechst High Intensity Objects (%),[3],2% and 3%
same,Population Membrane Permeable-Phenotype (%),[3],1%
same,Population Mitochondria Different-Phenotype (%),[3],3% and 0%
same,Population Mitotic Cells (%),[3],52% and 68%
same,Population Normal (%),[3],97% and 96%
same,Population Pyknosed Nuclei (%),[3],10% and 16%
same,Population Tubulin-Different-Phenotype (%),[3],22% and 40%
same,Total Cell Count,[3],170 and 183
same,Population Apoptotic (%),[4],56% and 45%
same,Population Healthy Nuclei (%),[4],74% and 47%
same,Population Hoechst High Intensity Objects (%),[4],1% and 2%
same,Population Membrane Permeable-Phenotype (%),[4],3% and 8%
same,Population Mitochondria Different-Phenotype (%),[4],7% and 5%
same,Population Mitotic Cells (%),[4],44% and 55%
same,Population Normal (%),[4],98% and 97%
same,Population Pyknosed Nuclei (%),[4],16%
same,Population Tubulin-Different-Phenotype (%),[4],37% and 60%
same,Total Cell Count,[4],155 and 125
same,Population Apoptotic (%),[5],60% and 55%
same,Population Fragmented Nuclei (%),[5],21% and 31%
same,Population Healthy Nuclei (%),[5],69% and 58%
same,Population Hoechst High Intensity Objects (%),[5],3% and 2%
same,Population Membrane Permeable-Phenotype (%),[5],0% and 2%
same,Population Mitochondria Different-Phenotype (%),[5],4% and 1%
same,Population Mitotic Cells (%),[5],40% and 44%
same,Population Normal (%),[5],96% and 97%
same,Population Pyknosed Nuclei (%),[5],8% and 10%
same,Population Tubulin-Different-Phenotype (%),[5],31% and 39%
same,Total Cell Count,[5],173 and 178
same,Population Apoptotic (%),[6],61% and 37%
same,Population Fragmented Nuclei (%),[6],14% and 37%
same,Population Healthy Nuclei (%),[6],66% and 48%
same,Population Hoechst High Intensity Objects (%),[6],2% and 0%
same,Population Membrane Permeable-Phenotype (%),[6],1% and 3%
same,Population Mitochondria Different-Phenotype (%),[6],5% and 1%
same,Population Mitotic Cells (%),[6],38% and 62%
same,Population Normal (%),[6],97% and 99%
same,Population Pyknosed Nuclei (%),[6],18% and 13%
same,Population Tubulin-Different-Phenotype (%),[6],38% and 58%
same,Total Cell Count,[6],141 and 117
